Structures are written as SMILES. Values after ≈ are worked out from the molar mass of the structure shown.

The test system of test [1] is Mycobacterium tuberculosis. Nature of the test: Antitubercular activity against Mycobacterium tuberculosis H37Rv by microplate alamar blue assay. Type of test: functional. Put shortly:
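M. tuberculosis H37Rv (ATCC 27294) tested in the microplate Alamar Blue assay with fluorescence read-out. MIC taken as the lowest drug concentration giving ≥90% inhibition relative to untreated cultures.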
A general note: Resazurin is reduced to fluorescent resorufin, in cell work by metabolically active cells.

The next test relates to Vero. The test can be described thus: Cytotoxicity against african green monkey Vero cells. Type of test: cell-based. As to conditions: Chlorocebus sabaeus. The procedure, abridged: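 Vero cells (ATCC CCL-81) tested in the CellTiter 96 aqueous nonradioactive cell proliferation assay. Maximum (100%) cytotoxicity set by lysing cells with sodium dodecyl sulfate. IC50 defined as the reciprocal dilution giving 50% inhibition of the Vero cells.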

Test [2] in a line: Selectivity index, ratio of IC50 for african green monkey Vero cells to MIC for Mycobacterium tuberculosis H37Rv. Format: functional. The procedure, abridged: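 Calculated as Vero IC50 (CellTiter 96 aqueous assay, ATCC CCL-81 cells) divided by the H37Rv MIC (microplate Alamar Blue, ≥90% inhibition relative to untreated cultures).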

As a reminder, the MIC is the least concentration at which growth counts as inhibited. In test [1], `CCCCCCCCCCCC(=O)O[C@H]1CC[C@]23C[C@]24CC[C@]2(C)[C@@H]([C@H](C)C/C=C/C(C)(C)O)CC[C@@]2(C)[C@@H]4CC[C@H]3C1(C)C` yielded an MIC of over 128 µg/mL.

As usually defined, the IC50 is the point on the concentration scale where inhibition reaches its midpoint. In test [1], `C=C(C)[C@@H]1CC[C@]2(C)CC[C@]3(C)[C@H](CC[C@@H]4[C@@]5(C)CC[C@@H](O)C(C)(C)[C@@H]5CC[C@]43C)[C@@H]12` registered an MIC of 13.4 µg/mL (≈ 31.4 µM). This compound returned an IC50 in the test on Vero of 127 µg/mL (≈ 298 µM). Also, the Ratio in test [2] was 10.4.

`C[C@H]1[C@H](C)CC[C@]2(C)CC[C@]3(C)C(=CC[C@@H]4[C@@]5(C)CC[C@@H](O)C(C)(C)[C@@H]5CC[C@]43C)[C@H]12` yielded a minimum inhibitory concentration (MIC) in test [1] of over 128 µg/mL.

As for `CC1(C)CC[C@]2(C)CC[C@]3(C)C(=CC[C@@H]4[C@@]5(C)CC[C@@H](O)C(C)(C)[C@@H]5CC[C@]43C)[C@@H]2C1`, the MIC in test [1] turned out to be 12.2 µg/mL (≈ 28.6 µM). This compound yielded an IC50 in the test on Vero of 127 µg/mL (≈ 298 µM). In test [2], the Ratio was determined as 10.4.

With `O=C(c1c(O)cc(O)cc1O)[C@H](O)[C@H](O)c1cc(O)c(O)c(O)c1`, the MIC in test [1] was over 128 µg/mL.

For `C[C@@H]1CC[C@]2(C(=O)O)CC[C@]3(C)C(=CC[C@@H]4[C@@]5(C)C[C@@H](O)[C@H](O)[C@@](C)(CO)[C@@H]5CC[C@]43C)[C@@H]2C1`, in test [1], the MIC was over 128 µg/mL.

With `O=c1c(O[C@@H]2O[C@H](CO)[C@@H](O)[C@H](O)[C@H]2O)c(-c2ccc(O)cc2)oc2cc(O)cc(O)c12` [ASTRAGALIN], the MIC in test [1] is over 128 µg/mL.

As to `CC(C)CCC[C@@H](C)[C@H]1CC[C@@]2(C)[C@@H]3CC[C@H]4C(C)(C)[C@@H](O)CC[C@@]45C[C@@]35CC[C@]12C` [CYCLOARTANOL], in test [1], the lowest concentration to inhibit growth (MIC) was 8 µg/mL (≈ 18.7 µM). In the test on Vero, this compound yielded an IC50 of 102 µg/mL (≈ 239 µM). For the same compound, the Ratio in test [2] turned out to be 12.8.

`O=c1c(O[C@@H]2O[C@H](CO)[C@@H](O)[C@H](O)[C@H]2O)c(-c2ccc(O)c(O)c2)oc2cc(O)cc(O)c12` [ISOQUERCETIN] came in with a minimum inhibitory concentration (MIC) in test [1] of 94 µg/mL (≈ 202 µM).

Regarding `C=C[C@@]1(C)C=C2CC[C@H]3C(C)(C)C(=O)C[C@@H](O)[C@@]3(C)[C@H]2C[C@H]1O` [LECHERONOL A], in test [1], 4 µg/mL (≈ 12.6 µM) was the least that counted as inhibitory (MIC). The compound also displayed an IC50 with Vero of 105 µg/mL (≈ 329 µM). In addition, the Ratio in test [2] turned out to be 26.2.

`C=C[C@@]1(C)C=C2CC[C@@H]3[C@@](C)(CCC(=O)[C@@]3(C)CO)[C@H]2C[C@H]1O` [LECHERONOL B] gave an MIC in test [1] of 128 µg/mL (≈ 402 µM).

In the case of `C=C(C)[C@@H]1CC[C@]2(C)CC[C@]3(C)[C@H](CC[C@@H]4[C@@]5(C)CC[C@H](O)C(C)(C)[C@@H]5CC[C@]43C)[C@@H]12` [LUPEOL], the minimal inhibitory concentration (MIC) in test [1] is over 128 µg/mL.

In turn, `CO[C@H]1/C=C/O[C@@]2(C)Oc3c(C)c(O)c4c(O)c(c(/C=N/N5CCN(C)CC5)c(O)c4c3C2=O)NC(=O)/C(C)=C\C=C\[C@H](C)[C@H](O)[C@@H](C)[C@@H](O)[C@@H](C)[C@H](OC(C)=O)[C@@H]1C` [RIFAMPIN] gave an MIC in test [1] of 0.06 µg/mL (≈ 0.0729 µM).

As for `CC1(C)CC[C@]2(C)CC[C@]3(C)C(=CC[C@@H]4[C@@]5(C)CC[C@H](O)C(C)(C)[C@@H]5CC[C@]43C)[C@@H]2C1` [beta-AMYRIN], in test [1], the MIC was 64 µg/mL (≈ 150 µM).

For the origin of these results see ChEMBL document CHEMBL1151170, “Mycobacterium tuberculosis growth inhibition by constituents of Sapium haematospermum” (J Nat Prod, 2004).
